High-throughput results from PubChem BioAssay.
In the library only some 2.5% were active in any assay of this set; here they are far more common.
NTR1 ag: NTR1 (human) agonism | activation, % at 20 µM | AID 493036 | P30989 | 330,000 tested, 0.17% active | NTR1-U2OS beta-arrestin-GFP spot imaging, agonist mode;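 active means activation at or above 40% of the spot to cytoplasm intensity ratio, with at least 20 cells analyzed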;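 further: 0% = DMSO without peptide and 100% = 100 nM NTR1 peptide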
HGIII-sPLA2 inh: Blocks human group III sPLA2 activity. QFRET BODIPY PC-A2 liposome hydrolysis, fluorescence. AID 743126. inhibition, % at 12.2 µM. 370,000 tested, 0.56% active;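 active means inhibition above mean plus 3 SD of compounds lying within the high and low control bounds, cut at about 19% in these data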;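 further: 0% = median of test compound wells and 100% = no enzyme DMSO wells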
MC4R ag barr: agonists of human melanocortin 4 receptor (MC4R) beta-arrestin | AID 540308 | activation, % at 8.9 µM | 360,000 tested, 0.98% active | U2OS MC4R beta-arrestin complementation, luminescence; percent of melanotan II response, DMSO zero;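 active means activation above a per-plate cutoff, the mean activation of sample wells on that plate plus 3 SD, cut at about 8% in these data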
Exocytosis inh: lytic granule exocytosis inhibition | TALL-104 LAMP-1 surface exposure, flow cytometry; cells stimulated with thapsigargin and PMA | inhibition, % at 10 µM | 360,000 tested, 0.66% active | AID 651702;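 active means inhibition above about 55%, limit read from the data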
A1 inh: inhibitors of the anti-apoptotic protein A1, read as caspase activation; 330,000 tested, 0.066% active; caspase activation, % (test concentration not listed); MEF A1-2A-BIM cells, Caspase-Glo 3/7 luminescence, 3 h; percent of clofoctol response, vehicle zero;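 active means over half of replicate activation scores above 10%, or exactly half above 10 with the replicate mean above 10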
MC4R antagonist: blocks human MC4R cAMP signaling | P32245 | MC4R-expressing cells, MTII-stimulated cAMP, LANCE TR-FRET | inhibition, % at 6.5 µM | 360,000 tested, 0.48% active | AID 540295;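 active means inhibition above its plate's cutoff, the mean of tested wells on that plate plus 3 SD, cut at about 29% in these data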;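 further: 0% = Melanotan II alone and 100% = Melanotan II plus saturating MCL0020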
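System – human MC4R-expressing U2OS cells · Also added – Melanotan II · Dosing – one concentration, 6.5 µM nominal · Timing – 30-min compound, 1-h challenge, 1-h detection, room temperature · Measured by – Eu-cAMP/anti-cAMP TR-FRET, emission 671 nm · Replicates – singlicate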
MC4R barr ag: human MC4R beta-arrestin agonism confirmation | shares compounds with MC4R ag barr | U2OS MC4R beta-arrestin recruitment, luminescence; scaled DMSO 0%, Melanotan II 100% | activation, % at 8.9 µM | 2,400 tested, 31% active;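 active means mean activation across replicates above the hit cutoff set in the earlier primary screen, cut at about 8% in these data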
MOR-DOR barr ag: counter-screen for MC4R agonists: agonists of mu-delta opioid heterodimer; U2OS PathHunter beta-arrestin, beta-gal luminescence; percent of deltorphin B response, DMSO zero; activation, % at 9.2 µM; shares compounds with MC4R ag barr; AID 602194; 2,400 tested, 5.8% active;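 active means mean activation across replicates exceeds the hit threshold derived in the earlier primary screen, cut at about 18% in these data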;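 further: 100% = deltorphin B at 0.9 µM final and 0% = DMSO alone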
Target sequence (P35372 whole entry, looked up): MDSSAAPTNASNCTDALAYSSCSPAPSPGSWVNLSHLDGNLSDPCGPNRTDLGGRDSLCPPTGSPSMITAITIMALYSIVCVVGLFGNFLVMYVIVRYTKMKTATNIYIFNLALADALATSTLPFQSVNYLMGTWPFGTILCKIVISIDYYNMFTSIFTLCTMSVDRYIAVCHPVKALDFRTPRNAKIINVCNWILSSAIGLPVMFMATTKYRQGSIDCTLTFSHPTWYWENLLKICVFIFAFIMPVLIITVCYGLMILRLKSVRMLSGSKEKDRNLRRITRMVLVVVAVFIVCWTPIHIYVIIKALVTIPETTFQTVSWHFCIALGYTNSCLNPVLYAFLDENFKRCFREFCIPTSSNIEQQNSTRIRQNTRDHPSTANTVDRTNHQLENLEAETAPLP
Target sequence (P41143 whole entry, looked up): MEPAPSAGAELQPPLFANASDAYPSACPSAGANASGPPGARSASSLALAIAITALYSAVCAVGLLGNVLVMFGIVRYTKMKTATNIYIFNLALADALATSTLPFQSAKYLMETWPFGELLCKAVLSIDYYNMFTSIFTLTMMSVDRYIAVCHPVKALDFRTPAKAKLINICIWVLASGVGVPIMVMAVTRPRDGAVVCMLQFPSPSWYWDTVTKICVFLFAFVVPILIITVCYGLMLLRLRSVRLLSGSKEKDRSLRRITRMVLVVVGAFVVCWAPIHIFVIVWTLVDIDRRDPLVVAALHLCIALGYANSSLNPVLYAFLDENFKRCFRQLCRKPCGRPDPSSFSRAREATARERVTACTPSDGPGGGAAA
* marks the source's active call; other numbers are inactive results; / = no result given.

SMILES	NTR1 ag	HGIII-sPLA2 inh	MC4R ag barr	Exocytosis inh	A1 inh	MC4R antagonist	MC4R barr ag	MOR-DOR barr ag
O=S(=O)(CS(=O)(=O)c1ccccc1Br)c1ccccc1Br	/	2	/	/	/	/	/	/
Cn1cccc1/C=N\NC(=O)Cc1ccc(Br)c2ccccc12	8	-3	17*	2	0	-1	1	6
Cn1c(SCC(=O)Nc2ccc(S(=O)(=O)Nc3nccs3)cc2)nc2sc3c(c2c1=O)CCCC3	/	-20	/	/	/	/	/	/
O=C(O)c1ccc(NC2=C/C(=N/S(=O)(=O)c3cccs3)c3ccccc3C2=O)cc1	/	-5	-4	35	/	-10	/	/
Cc1ccc(NC(=O)CCC(=O)c2cccs2)c(Br)c1	0	-5	-2	17	1	-1	/	/
COC(=O)Nc1nnc(COc2cccc(C)c2)s1	0	-3	-2	26	0	17	/	/
Cc1cc(O)cc(=O)n1-c1cc(F)c(F)c(F)c1	/	5	/	/	/	/	/	/
C=C1C2(C(=O)Nc3ccc(SC(F)F)cc3)CCC(C2)C1(C)C (stereo unspecified)	0	9	17*	0	1	-4	0	6
CCOC(=O)c1cccc(Nc2nc(-c3cccnc3)nc3ccccc23)c1	27	-33	12*	0	0	5	6	7
CCCC(=O)Nc1cccc(-c2nc3ccccc3o2)c1	-2	-4	-2	-1	-4	0	/	/
O=C(CNC(=O)c1ccc(Cl)cc1Cl)OCC(=O)N1CCCC1	1	3	-1	3	-1	22	/	/
CC(c1ccccc1)c1nnc(NC(=O)Nc2ccccc2F)s1 (stereo unspecified)	3	-4	10*	-9	0	8	3	6
CC(C)C[C@@H]1COc2cc(NCCCN3CCOCC3)ccc2S(=O)(=O)N1	/	18	/	/	/	/	/	/
COC(=O)C1CN(Cc2ccc(OC)cc2)CCS(=O)(=O)N1Cc1ccc(OC)cc1 (stereo unspecified)	/	5	/	/	/	/	/	/
O=C(Nc1ccc(-c2nnc(-c3ccco3)o2)cc1)C(c1ccccc1)c1ccccc1	2	-2	23*	-2	-1	13	4	7
CS(=O)(=O)N1CCC(C(=O)Nc2cc(C(F)(F)F)ccc2Cl)CC1	0	5	-3	-1	0	6	/	/
Cc1cc(CSc2ccccc2)ccc1NC(=O)c1ccc(Cl)c([N+](=O)[O-])c1	-4	-1	22*	0	0	11	3	5
COC(=O)Cn1c2ccccc2c(=O)n1C(C)CBr (stereo unspecified)	/	7	/	-5	/	/	/	/
NC(=NC(=O)/C=C/c1ccccc1Br)N(CC#Cc1ccccc1)CC#Cc1ccccc1	/	-5	/	/	/	/	/	/
COc1ccc(/C=C/C(=O)c2ccccn2)cc1	-2	-13	-3	0	-7	6	/	/
CC(/C=C1\SC(=S)N(NC(=O)c2cccc(O)c2)C1=O)=C\c1ccccc1	7	-31	9.8*	9	1	10	2	5
CCOc1ccc(C(=O)Nc2cccc([N+](=O)[O-])c2)cc1Br	3	1	15*	-1	-3	-10	4	8
Cc1ccc(C2=N/C(=C\c3ccc(F)cc3)C(=O)N2)cc1	6	-7	22*	2	1	0	3	2
COc1cccc(Nc2nc(C(N)Cc3ccc(Cl)cc3)cs2)n1 (stereo unspecified)	/	10	15*	13	/	-6	8.4*	9
CCOc1ccc(NC(=O)CC(c2ccccc2)c2ccc(F)cc2)cc1 (stereo unspecified)	0	1	17*	5	0	4	0	6
SMILES	NTR1 ag	HGIII-sPLA2 inh	MC4R ag barr	Exocytosis inh	A1 inh	MC4R antagonist	MC4R barr ag	MOR-DOR barr ag
CCOC(=O)C1CCCN(C(=O)c2ccc(NC(=O)CC3SC(N4CCCC4)=NC3=O)cc2)C1 (stereo unspecified)	1	-4	-3	15	0	1	/	/
O=C(N/N=C\c1ccccc1F)c1ccc(-c2ccccc2)cc1	1	-2	16*	-1	1	0	6	9
COc1cccc(-c2cc(NC=O)c3ncc(-c4cc(OC)c(OC)c(OC)c4)n3c2)c1	/	7	28*	1	/	-49	6	4
CC(C)c1ccc(NC(=O)COC(=O)/C=C/c2cccc([N+](=O)[O-])c2)cc1	0	5	16*	2	0	1	1	3
COc1cc(NC(=O)c2ccco2)c(C(=O)OCC(=O)Nc2ncc(Cl)cc2Cl)cc1OC	0	-3	18*	2	-1	1	0	3
COc1ccc(Cn2ccc3ccc(-c4ccc5ccn(C(=O)c6ccccc6)c5c4)cc32)cc1	/	-3	/	/	/	/	/	/
Cc1ccc(C2=NN(C(=O)c3cccs3)C(c3ccccc3O)C2)cc1 (stereo unspecified)	5	-1	18*	-1	-1	10	30*	4
Cc1c(C(=O)Nc2ccccn2)oc2c(Cl)cccc12	2	9	-3	19	0	-2	/	/
O=C(Cn1nc(C(=O)O)c2ccccc2c1=O)Nc1cc(Cl)cc(Cl)c1	3	1	12*	-6	0	2	0	5
Cc1ccccc1-c1ccc2c(c1)[C@@H]1C[C@H](N(C)C(=O)Nc3ccccc3)[C@H]([C@H](C)O)CN1CC2	/	11	/	/	/	/	/	/
CC(C)c1ccccc1NC(=S)NC(=O)C1CCCCC1	3	10	6	2	2	12	/	/
Cc1ccc2nc(-c3cccc(NC(=O)c4ccc5c(c4)OCCO5)c3)oc2c1	5	-3	23*	1	2	12	2	4
